Converted amounts (≈) assume the structure as drawn.
Key:
[1] = target: T1, C-C chemokine receptor type 1 (Homo sapiens, UniProt P32246); experiment: Antagonist activity at CCR1 receptor (unknown origin) by [35S]GTPgammaS binding assay; assay type: functional
T1 sequence (P32246 whole entry): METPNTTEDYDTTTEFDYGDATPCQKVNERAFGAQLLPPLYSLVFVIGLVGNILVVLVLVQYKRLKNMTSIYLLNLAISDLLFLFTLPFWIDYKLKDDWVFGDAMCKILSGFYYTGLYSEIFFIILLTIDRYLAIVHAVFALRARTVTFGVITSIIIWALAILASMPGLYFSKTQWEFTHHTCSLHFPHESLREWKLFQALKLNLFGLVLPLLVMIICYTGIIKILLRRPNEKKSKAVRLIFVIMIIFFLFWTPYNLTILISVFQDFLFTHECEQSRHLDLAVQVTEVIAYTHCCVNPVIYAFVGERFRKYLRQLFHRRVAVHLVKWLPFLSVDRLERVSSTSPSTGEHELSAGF

Oryctolagus cuniculus [2] = organism: Oryctolagus cuniculus; experiment: Cardiotoxicity in rabbit assessed as effect on conduction; assay type: toxicity
[3] = target: C-C chemokine receptor type 2 (Homo sapiens, UniProt P41597); experiment: Antagonist activity at CCR2 receptor (unknown origin) by [35S]GTPgammaS binding assay; assay type: functional
[4] = Oral bioavailability in CD rat at 10 mg/kg administered as suspension; assay type: ADME, organism-based; conditions: in vivo
Rattus norvegicus [5] = experiment: Toxicity in rat assessed as effect on body temperature at 30 to 300 mg/kg, po; assay type: organism-based; parameters: dose 30-300 mg/kg, route oral; conditions: in vivo
Summary of the method: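 Conscious rats were given oral doses of 30, 100 and 300 mg/kg. Body temperature, cardiovascular and electrocardiographic parameters were monitored.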

[6] = Kinetic solubility of the compound in PBS using MeOH at pH 7.4 by NMR analysis; assay type: physicochemical; conditions: read-out: Kinetic_solubility
Oryctolagus cuniculus [7] = organism: Oryctolagus cuniculus; experiment: Cardiotoxicity in rabbit assessed as effect on cardiac repolarization; assay type: toxicity, Heart
Salmonella typhimurium = experiment: Genotoxicity in Salmonella typhimurium by Ames test; assay type: toxicity, organism-based; conditions: salmonella enterica subsp. enterica serovar typhimurium
[8] = Equilibrium solubility of the compound in Britton-Robinson buffer at pH 10 after 24 hrs by HPLC analysis; assay type: physicochemical
Summary of the method: (§1)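 Solid compound was equilibrated 24 h in Britton–Robinson buffer at the stated pH. Dissolved compound was quantified by HPLC.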

Oryctolagus cuniculus [9] = organism: Oryctolagus cuniculus; experiment: Cardiotoxicity in rabbit assessed as liability for torsadogenic arrhythmia; assay type: toxicity
[10] = Plasma protein binding in Beagle dog by equilibrium dialysis technique; assay type: ADME, cell-free, Canis lupus familiaris; conditions: read-out: PPB
Summary of the method: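 Rapid equilibrium dialysis in CD rat, beagle dog or human plasma, with compound at a nominal 1 μg/mL; n = 3.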

Oryctolagus cuniculus [11] = organism: Oryctolagus cuniculus; experiment: Cardiotoxicity in rabbit ventricular wedge assessed as cardiovascular issues upto 10 uM; assay type: toxicity, Cardiac ventricle
[12] = Volume of distribution at steady state in Beagle dog at 0.5 mg/kg, iv; assay type: ADME, organism-based, Canis lupus familiaris; parameters: dose 0.5 mg/kg, route intravenous; conditions: beagle, in vivo, read-out: Vdss
HepG2 = experiment: Cytotoxicity in human HepG2 cells assessed as effect on cell membrane; assay type: cell-based
[13] = Chemical stability of the compound in PBS using MeOH at pH 7.4 by NMR analysis; assay type: physicochemical; conditions: buffer
[14] = Equilibrium solubility of the compound in fasted-state simulated intestinal fluid at pH 6.5 after 24 hrs by HPLC analysis; assay type: physicochemical
Summary of the method: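 Solid compound was equilibrated 24 h in the stated medium: water, SGF pH 1.6, FeSSIF pH 6.5, FaSSIF pH 6.5 or saline. Dissolved compound was quantified by HPLC.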

[15] = Kinetic solubility of the compound in PBS using DMSO at pH 7.4 by NMR analysis; assay type: physicochemical; conditions: read-out: Kinetic_solubility
[16] = target: T2, C-C chemokine receptor type 4 (Homo sapiens, UniProt P51679); experiment: Antagonist activity at human recombinant CCR4 receptor expressed in CHO cell membranes by [35S]GTPgammaS binding assay; assay type: functional
T2 sequence (P51679 whole entry): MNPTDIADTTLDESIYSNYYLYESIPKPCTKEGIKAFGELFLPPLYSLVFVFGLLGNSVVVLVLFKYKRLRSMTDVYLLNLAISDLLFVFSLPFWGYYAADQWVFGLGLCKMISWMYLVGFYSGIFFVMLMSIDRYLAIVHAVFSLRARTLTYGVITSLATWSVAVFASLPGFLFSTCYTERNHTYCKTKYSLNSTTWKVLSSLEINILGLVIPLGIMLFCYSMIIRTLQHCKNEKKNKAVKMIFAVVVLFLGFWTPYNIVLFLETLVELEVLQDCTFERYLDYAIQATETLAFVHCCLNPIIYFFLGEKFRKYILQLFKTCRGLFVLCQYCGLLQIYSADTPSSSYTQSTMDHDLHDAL

[17] = Oral bioavailability in CD rat at 1 mg/kg administered as suspension; assay type: ADME, organism-based; conditions: in vivo
Summary of the method: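 Rats received an oral suspension of wet bead-milled material (particle size <1 μm), dosed at 1, 10 and 30 mg/kg.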

in vivo [18] = conditions: CD, rat, iv, 1 mg/kg
in vivo [19] = conditions: beagle, dog, iv, 0.5 mg/kg
[20] = Equilibrium solubility of the compound in Britton-Robinson buffer at pH 7 after 24 hrs by HPLC analysis; assay type: physicochemical; summary of the method: as §1
[21] = Oral bioavailability in Beagle dog at 1 mg/kg; assay type: ADME, organism-based, Canis lupus familiaris; conditions: in vivo
[22] = target: C-C chemokine receptor type 8 (Homo sapiens, UniProt P51685); experiment: Antagonist activity at CCR8 receptor (unknown origin) by [35S]GTPgammaS binding assay; assay type: functional
[23] = Dissociation constant, pKa of the compound; assay type: physicochemical
[24] = Chemical stability of the compound in PBS using DMSO at pH 7.4 after 100 hrs by NMR analysis; assay type: physicochemical; conditions: buffer, pH 7.4, 100 h
in vivo [25] = conditions: beagle, dog, iv, 0.5 mg/kg; remark: listed apart in the source
Rattus norvegicus [26] = experiment: Toxicity in rat administered for 7 days; assay type: organism-based; conditions: in vivo, 168 h
[27] = target: T3, C-X-C chemokine receptor type 3 (Homo sapiens, UniProt P49682); experiment: Antagonist activity at CXCR3 receptor (unknown origin) by [35S]GTPgammaS binding assay; assay type: functional
T3 sequence (P49682 whole entry): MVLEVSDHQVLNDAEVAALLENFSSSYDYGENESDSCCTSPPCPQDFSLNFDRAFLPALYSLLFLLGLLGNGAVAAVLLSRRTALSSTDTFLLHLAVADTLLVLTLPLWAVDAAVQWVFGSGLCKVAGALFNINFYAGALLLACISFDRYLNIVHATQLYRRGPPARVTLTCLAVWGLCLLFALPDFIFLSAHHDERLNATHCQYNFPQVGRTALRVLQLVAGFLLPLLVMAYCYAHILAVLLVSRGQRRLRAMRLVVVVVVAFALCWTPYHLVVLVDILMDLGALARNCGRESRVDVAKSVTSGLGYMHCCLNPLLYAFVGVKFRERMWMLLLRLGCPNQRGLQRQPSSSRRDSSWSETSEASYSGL

Chain of C-C chemokine receptor type 8 (P51685 whole entry): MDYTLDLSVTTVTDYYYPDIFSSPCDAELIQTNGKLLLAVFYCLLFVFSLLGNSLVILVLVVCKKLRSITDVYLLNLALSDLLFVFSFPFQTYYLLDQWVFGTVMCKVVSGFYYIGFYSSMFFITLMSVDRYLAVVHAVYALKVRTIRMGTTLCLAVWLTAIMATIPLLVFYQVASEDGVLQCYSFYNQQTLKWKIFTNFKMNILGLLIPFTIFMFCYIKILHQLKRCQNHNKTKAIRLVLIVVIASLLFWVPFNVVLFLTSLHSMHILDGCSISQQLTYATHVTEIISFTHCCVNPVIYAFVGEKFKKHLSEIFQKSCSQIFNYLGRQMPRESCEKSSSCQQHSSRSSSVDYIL
Chain of C-C chemokine receptor type 2 (P41597 whole entry): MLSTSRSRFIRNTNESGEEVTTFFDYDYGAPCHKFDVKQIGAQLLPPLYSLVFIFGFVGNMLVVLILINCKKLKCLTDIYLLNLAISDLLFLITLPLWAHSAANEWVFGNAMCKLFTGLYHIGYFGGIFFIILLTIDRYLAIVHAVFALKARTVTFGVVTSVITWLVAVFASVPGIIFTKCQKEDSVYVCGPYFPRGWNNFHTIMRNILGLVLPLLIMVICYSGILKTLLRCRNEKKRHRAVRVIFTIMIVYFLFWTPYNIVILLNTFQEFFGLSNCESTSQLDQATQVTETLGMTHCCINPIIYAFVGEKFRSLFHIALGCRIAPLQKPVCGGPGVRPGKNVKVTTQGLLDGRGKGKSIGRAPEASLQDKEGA

In the case of `COc1cccc2c1c(NS(=O)(=O)c1ccc(Cl)s1)nn2Cc1cccc(CNC(=O)C(C)(C)O)c1`, the IC50 [1] is reported as greater than 10 µM, the Activity (Oryctolagus cuniculus [2]) is reported as “Non-toxic” and the IC50 [3] is reported as greater than 10 µM. For the same compound, the bioavailability [4] was 80%, the Activity (Rattus norvegicus [5]) was “Non-toxic” and the solubility kinetic [6] was greater than 270 µg/mL. For the same compound, the Activity (Oryctolagus cuniculus [7]) was “Non-toxic”, the Activity (Salmonella typhimurium) was “Non-toxic” and the solubility thermodynamic at 24 h [8] was 1320 µg/mL (≈ 2410 µM). The Activity (Oryctolagus cuniculus [9]) was “Non-toxic”, the fraction unbound [10] was no more than 0.01 and the Activity (Oryctolagus cuniculus [11]) was “Non-toxic”. For the same compound, the Vd [12] was 2.2 L/kg, the Activity (HepG2) was “Non-toxic” and the Stability [13] was “Unstable”. The solubility thermodynamic at 24 h [14] was 10 µg/mL (≈ 18.2 µM), the solubility kinetic [15] was 270 µg/mL (≈ 492 µM) and the IC50 [16] was 0.0398 µM. For the same compound, the bioavailability [17] was 53%, the half-life (in vivo [18]) was 2.5 h and the clearance (in vivo [19]) was 9 mL/min/kg. It also gave a solubility thermodynamic at 24 h [20] of 10 µg/mL (≈ 18.2 µM), a bioavailability [21] of 97% and an IC50 [22] greater than 10 µM. The pKa [23] was 6.54, the Stability [24] was “Stable” and the half-life (in vivo [25]) was 2.6 h. For the same compound, the Activity (Rattus norvegicus [26]) was “Non-toxic” and the IC50 [27] was greater than 10 µM.
